# According to ChEMBL document CHEMBL4261484, “Design, synthesis and anticonvulsant-analgesic activity of new N-[(phenoxy)alkyl]- and N-[(phenoxy)ethoxyethyl]aminoalkanols” (Medchemcomm, 2017):
# Activity calls are given as the source filed them.
# Columns and labels:
# [1] = system: SH-SY5Y; assay: Cytotoxicity against human SH-SY5Y cells 10^-8 to 10^-4 M after 72 hrs by LDH release assay; format: cell-based
# Method in brief: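 SH-SY5Y cells grown in DMEM with 10% FBS, then seeded at 15000 per well in 1% FBS a day ahead. Treated with 10^-8 to 10^-4 M (water-dissolved) for 72 h, with vehicle controls and triton as positive control. LDH in medium read at 490 nm, expressed as % of vehicle-treated cells. Dunnett's test after one-way ANOVA.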
# [2] = system: Mus musculus; assay: Analgesic activity in mouse assessed as decrease in time of paw licking during phase 1 at 69 mg/kg, ip measured for 5 mins by formalin test relative to control; format: functional; design: scale not given: the % may be the effect or the level left
# Method in brief: (§1)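 Formalin test in mice: 20 μL of 5% formalin injected intraplantarly into the right hind paw. Each mouse was observed alone in a glass beaker for 30 min. Time (s) spent licking or biting the injected paw was recorded at 0–5 min (acute phase) and 15–30 min (inflammatory phase).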
# [3] = Neurotoxicity in ip dosed mouse assessed as motor impairment measured for one min by rotarod test; format: toxicity, organism-based; conditions: in vivo
# Method in brief: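 Mice trained on an accelerating rotarod, then tested at least 24 h later after ip pretreatment, on a rod turning at 10 rpm. Neurotoxicity was scored as failure to stay on the rod for one minute. Read-out is mice impaired over mice tested.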
# [4] = system: Mus musculus; assay: Toxicity in mouse at 100 mg/kg, ip measured during maximal electroshock seizure test; format: organism-based; conditions: in vivo
# [5] = system: SH-SY5Y; assay: Potentiation of H2O2-induced cytotoxicity against human SH-SY5Y cells at 10^-6 to 10^-5 M after 24 hrs by MTT assay; format: cell-based
# [6] = system: Mus musculus; assay: Toxicity in mouse assessed as effect on spontaneous activity at 69 mg/kg, ip measured for 30 mins by photoresistor actometer relative to control; format: organism-based; conditions: in vivo, 0.5 h
# Method in brief: (§2)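 Mice dosed ip; locomotor activity by photoresistor actometers counting light-beam interruptions. Each mouse was habituated 30 min in a cage, then crossings were counted over a 30 min session. Data are mean ± SEM and % change vs control; unpaired t test.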
# [7] = system: Mus musculus; assay: Anticonvulsant activity in ip dosed mouse assessed as protection against maximal electroshock-induced seizures; format: functional
# Method in brief: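 Mice were dosed ip. Maximal seizures were induced by auricular electrodes (25 mA, 500 V, 50 Hz, 0.2 s). Absence of hind-limb tonic extension counted as protection. […] Motor impairment was scored on a 10 rpm rotarod, giving TD50 the same way.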
# [8] = system: Mus musculus; assay: Anticonvulsant activity in mouse assessed as increase in electroconvulsive threshold at 30 mg/kg, ip by maximal electroshock seizure threshold test relative to control; format: functional
# [9] = system: SH-SY5Y; assay: Potentiation of H2O2-induced cytotoxicity against human SH-SY5Y cells at 10^-8 to 10^-6 M after 72 hrs by LDH release assay; format: cell-based
# Method in brief: (§3)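 SH-SY5Y cells in 1% FBS given 10^-8 to 10^-5 M for 72 h, with H2O2 (0.5 mM) added for the last 24 h. LDH released into medium measured at 490 nm and normalized to vehicle cells without H2O2. Dunnett's test after one-way ANOVA.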
# [10] = system: SH-SY5Y; assay: Cytotoxicity against human SH-SY5Y cells 10^-8 to 10^-4 M after 24 hrs by MTT assay; format: cell-based
# [11] = system: Mus musculus; assay: Analgesic activity in mouse assessed as decrease in time of paw licking during phase 2 at 69 mg/kg, ip measured for 15 to 30 mins by formalin test relative to control; format: functional; design: scale not given: the % may be the effect or the level left; method in brief: as §1
# [12] = system: Mus musculus; assay: Toxicity in mouse at 80 mg/kg, ip measured during maximal electroshock seizure test; format: organism-based; conditions: in vivo
# [13] = system: HepG2; assay: Cytotoxicity against human HepG2 cells assessed as effect on cell viability at 10 to 250 uM after 24 hrs by MTT assay; format: cell-based; conditions: hepg2, 24 h
# Method in brief: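 HepG2 cells grown in MEM with 10% FBS (37 °C, 5% CO2) and seeded at 1 × 10^4. After overnight culture, exposed to 10–250 μM for 24 h. MTT for 3 h, formazan dissolved, OD 570 nm. Viability is % of control ± SEM from three independent experiments.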
# [14] = system: Mus musculus; assay: Neurotoxicity in mouse assessed as motor impairment by measuring loss of coordination at 69 mg/kg, ip measured for 60 secs by chimney test relative to control; format: toxicity, organism-based; conditions: in vivo, 1 min
# Method in brief: (§4)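 Mice dosed ip; trained, selected animals placed in a horizontal tube 25 cm long and 2.5 cm in diameter, then tube reversed so mice must climb out backward. Read-outs: escape time (s) ± SEM and % animals losing coordination versus control. Unpaired t test.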
# [15] = system: Mus musculus; assay: Anticonvulsant activity in mouse assessed as protection against subcutaneous pentylenetetrazole-induced seizures by measuring latency time of tonic seizures at 100 mg/kg, ip measured for 30 mins post pentylenetetrazole challenge at 0.5 hrs after compound dosing (reference value: 562.8 to 614.9 secs); format: functional
# [16] = system: Mus musculus; assay: Neurotoxicity in mouse assessed as motor impairment by measuring time of escaping from chimney at 69 mg/kg, ip measured for 60 secs (reference value: 8.87 +/- 1.79 secs); format: toxicity, organism-based; conditions: in vivo, 1 min; method in brief: as §4
# [17] = system: Mus musculus; assay: Anticonvulsant activity in mouse assessed as protection against subcutaneous pentylenetetrazole-induced seizures at 100 mg/kg, ip measured for 30 mins post pentylenetetrazole challenge at 0.5 hrs after compound dosing relative to control; format: functional
# [18] = system: Mus musculus; assay: Anticonvulsant activity in mouse assessed as protection against maximal electroshock-induced seizures at 100 mg/kg, ip; format: functional, organism-based
# Method in brief: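 Mice dosed ip; maximal seizures induced by auricular electroshock (25 mA, 500 V, 50 Hz, 0.2 s). Endpoint: hind-limb tonic extension; animals without it scored protected. Read-out is number protected over number tested.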
# [19] = Protection index, ratio of TD50 for neurotoxicity in ip dosed mouse by rotarod test to ED50 for anticonvulsant activity in mouse by maximal electroshock seizure test; format: toxicity, organism-based; conditions: in vivo, read-out: Ratio TD50/ED50
# [20] = system: SH-SY5Y; assay: Potentiation of H2O2-induced cytotoxicity against human SH-SY5Y cells at 10^-5 M after 72 hrs by LDH release assay; format: cell-based; conditions: 10 µM; method in brief: as §3
# [21] = Cytotoxicity against mouse CRL-2541 cells assessed as effect on cell viability at 10 to 250 uM after 24 hrs by MTT assay; format: cell-based
# [22] = system: HepG2; assay: Cytotoxicity against human HepG2 cells assessed as effect on cell viability at 10 to 250 uM after 24 hrs by neutral red assay; format: cell-based; conditions: hepg2, 24 h
# Method in brief: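 HepG2 cells seeded at 5 × 10^4 per well, then after 24 h given medium with 10–250 μM for 24 h. Viability by neutral red staining, OD 570 nm. Results are % of control ± SEM, three independent experiments.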
# [23] = system: Mus musculus; assay: Anticonvulsant activity in mouse assessed as current strength required to induce tonic hind-limb extension in 50% of the animals at 30 mg/kg, ip by maximal electroshock seizure threshold test (reference value: 6.05 to 8.13 mA); format: functional
# [24] = system: Mus musculus; assay: Toxicity in mouse at 60 mg/kg, ip measured during maximal electroshock seizure test; format: organism-based; conditions: in vivo
# [25] = system: Mus musculus; assay: Toxicity in mouse at 30 mg/kg, ip measured during maximal electroshock seizure test; format: organism-based; conditions: in vivo
# [26] = system: Mus musculus; assay: Toxicity in mouse at 25 mg/kg, ip measured during maximal electroshock seizure test; format: organism-based; conditions: in vivo
# [27] = system: Mus musculus; assay: Neurotoxicity in mouse assessed as motor impairment by measuring time of escaping from chimney at 24 mg/kg, ip measured for 60 secs (reference value: 8.87 +/- 1.79 secs); format: toxicity, organism-based; conditions: in vivo, 1 min; method in brief: as §4
# [28] = system: Mus musculus; assay: Analgesic activity in mouse assessed as decrease in time of paw licking during phase 2 at 24 mg/kg, ip measured for 15 to 30 mins by formalin test relative to control; format: functional; design: scale not given: the % may be the effect or the level left; method in brief: as §1
# [29] = system: Mus musculus; assay: Toxicity in mouse at 20 mg/kg, ip measured during maximal electroshock seizure test; format: organism-based; conditions: in vivo
# [30] = system: Mus musculus; assay: Neurotoxicity in mouse assessed as motor impairment by measuring loss of coordination at 24 mg/kg, ip measured for 60 secs by chimney test relative to control; format: toxicity, organism-based; conditions: in vivo, 1 min; method in brief: as §4
# [31] = system: Mus musculus; assay: Analgesic activity in mouse assessed as decrease in time of paw licking during phase 1 at 24 mg/kg, ip measured for 5 mins by formalin test relative to control; format: functional; design: scale not given: the % may be the effect or the level left; method in brief: as §1
# [32] = system: Mus musculus; assay: Anticonvulsant activity in mouse assessed as increase in electroconvulsive threshold at 10 mg/kg, ip by maximal electroshock seizure threshold test relative to control; format: functional
# [33] = system: Mus musculus; assay: Toxicity in mouse assessed as effect on spontaneous activity at 24 mg/kg, ip measured for 30 mins by photoresistor actometer relative to control; format: organism-based; conditions: in vivo, 0.5 h; method in brief: as §2
# [34] = system: Mus musculus; assay: Anticonvulsant activity in mouse assessed as current strength required to induce tonic hind-limb extension in 50% of the animals at 10 mg/kg, ip by maximal electroshock seizure threshold test (reference value: 6.05 to 8.13 mA); format: functional
# [35] = system: HepG2; assay: Cytotoxicity against human HepG2 cells assessed as effect on cell viability at 10 to 200 uM after 24 hrs by MTT assay; format: cell-based; conditions: hepg2, 24 h
# Method in brief: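 HepG2 cells grown in MEM with 10% FBS (37 °C, 5% CO2) and seeded at 1 × 10^4. After overnight culture, doxorubicin 10–200 μM for 24 h. MTT added for 3 h, crystals dissolved, OD 570 nm. Viability is % of control ± SEM, three independent experiments.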
smiles,measurement,setting,value
Cc1cccc(OCCOCCN2CCCC(O)C2)c1C.Cl (stereo unspecified),Activity,[1],Non-Toxic
same,Activity,[2],13.74%
same,TD50 at 1 min,[3],122 mg/kg
same,Activity,[4],Non-Toxic
same,Activity,[5],Toxic
same,Activity,[6],14.98%
same,ED50,[7],68.7 mg/kg
same,Activity,[8],75.03%
same,Activity,[9],Non-Toxic
same,Activity,[10],Non-Toxic
same,Activity,[11],64.59%
same,Activity,[12],Non-Toxic
same,Activity,[13],Non-Toxic
same,Activity,[14],0%
same,Time,[15],564.8 s
same,Time,[16],4.75 s
same,Activity,[17],inactive
same,Activity,[18],Active
same,selectivity ratio,[19],1.77
same,Activity,[20],Toxic
same,Activity,[21],Non-Toxic
same,Activity,[22],Non-Toxic
same,Activity,[23],13.18 mA
same,Activity,[24],Non-Toxic
Cc1cccc(Cl)c1OCCOCCNCC(O)c1ccccc1 (racemic),Activity,[25],Non-Toxic
same,Activity,[4],Non-Toxic
same,Activity,[26],Non-Toxic
same,ED50,[7],23.9 mg/kg
same,Time,[27],3.5 s
same,Activity,[28],8.8%
same,Activity,[29],Non-Toxic
same,Activity,[30],0%
same,Activity,[31],8.57%
same,Time,[15],219.6 s
same,Activity,[17],inactive
same,Activity,[18],Active
same,selectivity ratio,[19],4.3
same,Activity,[32],56.64%
same,Activity,[33],44.39%
same,Activity,[34],11.09 mA
COc1cccc2c1C(=O)c1c(O)c3c(c(O)c1C2=O)C[C@@](O)(C(=O)CO)C[C@@H]3O[C@H]1C[C@H](N)[C@H](O)[C@H](C)O1 [DOXORUBICIN],Activity,[35],Toxic
